Measurements taken from ChEMBL document CHEMBL4038268, “Methylpyrrole inhibitors of BET bromodomains” (Bioorg Med Chem Lett, 2017).

Columns and labels:
Mus musculus [1] = test: Toxicity in SCID-Beige mouse assessed as body weight loss at 150 mg/kg, po qd for 21 days measured during compound dosing relative to control; type: organism-based; conditions: in vivo, 504 h
[2] = target: Bromodomain adjacent to zinc finger domain protein 2B (Homo sapiens, UniProt Q9UIF8); test: Inhibition of human BAZ2B (S2054 to S2168 residues) expressed in bacterial expression system by BROMOscan assay
Sequence of Bromodomain adjacent to zinc finger domain protein 2B (Q9UIF8 whole entry, the tested form may be a part): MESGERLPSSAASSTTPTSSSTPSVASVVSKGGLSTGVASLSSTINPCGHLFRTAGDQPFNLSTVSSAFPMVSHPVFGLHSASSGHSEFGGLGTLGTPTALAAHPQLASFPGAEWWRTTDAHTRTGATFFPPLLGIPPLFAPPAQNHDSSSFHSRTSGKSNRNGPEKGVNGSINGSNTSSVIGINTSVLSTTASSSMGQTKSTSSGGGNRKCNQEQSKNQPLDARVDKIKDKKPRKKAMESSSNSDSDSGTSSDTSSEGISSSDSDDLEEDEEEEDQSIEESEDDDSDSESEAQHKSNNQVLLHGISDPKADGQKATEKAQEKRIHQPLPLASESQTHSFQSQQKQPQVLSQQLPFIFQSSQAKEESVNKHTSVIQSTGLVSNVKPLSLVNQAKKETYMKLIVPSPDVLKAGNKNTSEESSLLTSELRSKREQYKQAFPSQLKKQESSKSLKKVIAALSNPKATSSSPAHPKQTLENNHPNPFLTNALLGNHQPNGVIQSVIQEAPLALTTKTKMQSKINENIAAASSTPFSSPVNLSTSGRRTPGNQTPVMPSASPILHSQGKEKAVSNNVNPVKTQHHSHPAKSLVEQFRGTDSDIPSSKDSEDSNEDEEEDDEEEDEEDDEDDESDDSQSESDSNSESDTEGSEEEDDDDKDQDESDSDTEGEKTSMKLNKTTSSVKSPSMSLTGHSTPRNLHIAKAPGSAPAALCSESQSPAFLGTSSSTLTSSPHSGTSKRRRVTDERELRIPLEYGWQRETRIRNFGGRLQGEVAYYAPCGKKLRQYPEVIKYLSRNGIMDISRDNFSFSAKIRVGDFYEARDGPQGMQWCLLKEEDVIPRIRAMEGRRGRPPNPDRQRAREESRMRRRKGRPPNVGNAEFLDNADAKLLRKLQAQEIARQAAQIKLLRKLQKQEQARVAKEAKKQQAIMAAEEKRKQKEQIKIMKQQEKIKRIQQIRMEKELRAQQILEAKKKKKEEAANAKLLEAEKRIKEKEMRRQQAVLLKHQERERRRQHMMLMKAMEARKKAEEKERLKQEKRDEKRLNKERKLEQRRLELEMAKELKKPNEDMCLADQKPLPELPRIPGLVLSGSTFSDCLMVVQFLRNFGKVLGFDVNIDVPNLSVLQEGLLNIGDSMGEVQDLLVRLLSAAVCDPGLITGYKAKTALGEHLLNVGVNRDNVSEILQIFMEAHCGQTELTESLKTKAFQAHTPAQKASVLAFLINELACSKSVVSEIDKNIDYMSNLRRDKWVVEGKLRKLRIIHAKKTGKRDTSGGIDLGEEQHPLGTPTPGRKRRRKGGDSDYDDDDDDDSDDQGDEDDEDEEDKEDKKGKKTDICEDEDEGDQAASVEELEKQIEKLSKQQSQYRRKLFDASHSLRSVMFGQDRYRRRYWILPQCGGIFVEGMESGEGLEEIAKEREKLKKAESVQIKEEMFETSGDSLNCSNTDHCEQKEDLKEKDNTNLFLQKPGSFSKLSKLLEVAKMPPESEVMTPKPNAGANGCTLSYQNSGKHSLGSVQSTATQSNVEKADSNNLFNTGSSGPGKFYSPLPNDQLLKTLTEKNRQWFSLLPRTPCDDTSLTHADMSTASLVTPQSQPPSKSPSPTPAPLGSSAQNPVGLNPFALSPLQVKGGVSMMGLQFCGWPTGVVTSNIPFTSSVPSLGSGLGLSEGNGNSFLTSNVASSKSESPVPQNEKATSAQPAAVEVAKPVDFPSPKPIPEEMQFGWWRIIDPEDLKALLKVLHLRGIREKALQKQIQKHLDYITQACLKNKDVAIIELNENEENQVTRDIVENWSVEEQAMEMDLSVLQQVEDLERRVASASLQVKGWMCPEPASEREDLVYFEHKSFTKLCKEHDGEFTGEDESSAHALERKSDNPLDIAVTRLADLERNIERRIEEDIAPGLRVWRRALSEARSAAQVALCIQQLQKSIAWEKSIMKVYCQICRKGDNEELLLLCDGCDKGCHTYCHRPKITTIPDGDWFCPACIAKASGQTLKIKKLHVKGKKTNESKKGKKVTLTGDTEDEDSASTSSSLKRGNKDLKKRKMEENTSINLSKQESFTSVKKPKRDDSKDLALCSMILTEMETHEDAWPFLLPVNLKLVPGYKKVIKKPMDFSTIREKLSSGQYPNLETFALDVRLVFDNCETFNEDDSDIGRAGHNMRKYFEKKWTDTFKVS

OPM-2 [3] = test: Antitumor activity against human OPM2 cells xenografted in SCID-Beige mouse assessed as tumor growth inhibition at 150 mg/kg, po qd for 21 days measured twice per week during compound dosing relative to control; type: functional; conditions: OPM-2, po, 504 h, read-out: TGI
[4] = target: Bromodomain-containing protein 1 (Homo sapiens, UniProt O95696); test: Inhibition of human BRD1 (E556 to A688 residues) expressed in bacterial expression system by BROMOscan assay
CREB-binding protein = CREB-binding protein (Homo sapiens, UniProt Q92793); test: Inhibition of human CREBBP (R1081 to G1197 residues) expressed in bacterial expression system by BROMOscan assay
[5] = target: Bromodomain-containing protein 7 (Homo sapiens, UniProt Q9NPI1); test: Inhibition of human BRD7 (L125 to R254 residues) expressed in mammalian expression system by BROMOscan assay
Sequence of Bromodomain-containing protein 7 (Q9NPI1 whole entry, the tested form may be a part): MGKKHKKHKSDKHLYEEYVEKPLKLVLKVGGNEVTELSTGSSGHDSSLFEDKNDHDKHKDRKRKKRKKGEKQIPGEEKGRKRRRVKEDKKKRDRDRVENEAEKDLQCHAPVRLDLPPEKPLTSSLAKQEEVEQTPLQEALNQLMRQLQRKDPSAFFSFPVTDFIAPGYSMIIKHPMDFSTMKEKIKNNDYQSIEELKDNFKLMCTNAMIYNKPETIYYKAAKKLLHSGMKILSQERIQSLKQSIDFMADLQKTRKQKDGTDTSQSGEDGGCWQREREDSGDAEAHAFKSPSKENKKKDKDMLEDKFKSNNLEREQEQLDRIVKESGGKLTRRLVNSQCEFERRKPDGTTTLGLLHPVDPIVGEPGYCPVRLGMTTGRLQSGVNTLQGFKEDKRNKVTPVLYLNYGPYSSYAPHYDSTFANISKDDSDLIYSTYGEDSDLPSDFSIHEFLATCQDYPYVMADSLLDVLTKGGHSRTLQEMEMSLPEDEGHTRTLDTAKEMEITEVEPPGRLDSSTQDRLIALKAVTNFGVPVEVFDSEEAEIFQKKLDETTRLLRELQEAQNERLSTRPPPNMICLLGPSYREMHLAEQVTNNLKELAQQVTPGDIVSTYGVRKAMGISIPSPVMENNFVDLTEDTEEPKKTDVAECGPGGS

[6] = Toxicity in po dosed SCID-Beige mouse administered once daily; type: organism-based; conditions: in vivo
How it was run: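 Oral once-daily dosing in mice bearing OPM-2 multiple myeloma xenografts. Tolerability was judged from mean body-weight loss over the course of the study.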

OPM-2 [7] = test: Antitumor activity against human OPM2 cells xenografted in SCID-Beige mouse assessed as tumor growth inhibition at 100 mg/kg, po qd for 14 days measured twice per week during compound dosing relative to control; type: functional; conditions: OPM-2, po, 336 h, read-out: TGI
How it was run: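 OPM-2 multiple myeloma xenografts in mice dosed orally over 14 days. Either once daily at 100 mg/kg or twice daily at 50 mg/kg ×2, the same total dose. Tumor growth inhibition was calculated over the treatment period. Mean ± SE, n = 10 per group.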

[8] = target: Chromatin remodeling regulator CECR2 (Homo sapiens, UniProt Q9BXF3); test: Inhibition of human CECR2 (P423 to D543 residues) expressed in bacterial expression system by BROMOscan assay
[9] = target: Bromodomain-containing protein 9 (Homo sapiens) (UniProt Q9H8M2); test: Inhibition of human BRD9 isoform 1 (R130 to V259 residues) expressed in bacterial expression system at 1 uM by BROMOscan assay relative to control
Sequence of Bromodomain-containing protein 9 (Homo sapiens) (Q9H8M2 whole entry, the tested form may be a part, canonical isoform): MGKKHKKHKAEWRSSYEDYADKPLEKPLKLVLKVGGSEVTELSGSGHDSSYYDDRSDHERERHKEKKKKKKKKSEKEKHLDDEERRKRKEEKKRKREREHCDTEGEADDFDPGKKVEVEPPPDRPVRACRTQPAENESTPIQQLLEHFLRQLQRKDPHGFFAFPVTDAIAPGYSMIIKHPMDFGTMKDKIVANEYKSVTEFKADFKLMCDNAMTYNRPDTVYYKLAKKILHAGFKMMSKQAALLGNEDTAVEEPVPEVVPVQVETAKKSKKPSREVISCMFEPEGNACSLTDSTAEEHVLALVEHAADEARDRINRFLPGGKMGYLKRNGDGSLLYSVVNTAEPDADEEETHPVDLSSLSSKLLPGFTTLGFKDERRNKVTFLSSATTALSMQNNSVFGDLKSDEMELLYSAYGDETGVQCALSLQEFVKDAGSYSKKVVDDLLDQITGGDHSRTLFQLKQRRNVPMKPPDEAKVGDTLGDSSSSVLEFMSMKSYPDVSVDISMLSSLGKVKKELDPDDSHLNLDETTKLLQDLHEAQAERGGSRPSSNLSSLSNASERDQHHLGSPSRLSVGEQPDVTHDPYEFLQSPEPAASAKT

[10] = target: Histone acetyltransferase KAT2B (Homo sapiens, UniProt Q92831); test: Inhibition of human PCAF (G715 to D831 residues) expressed in mammalian expression system by BROMOscan assay
[11] = target: SWI/SNF-related matrix-associated actin-dependent regulator of chromatin subfamily A member 4 (Homo sapiens, UniProt P51532); test: Inhibition of human SMARCA4 (A1448 to S1575 residues) expressed in bacterial expression system by BROMOscan assay
OPM-2 [12] = test: Antitumor activity against human OPM2 cells xenografted in SCID-Beige mouse assessed as tumor growth inhibition at 100 mg/kg, po bid for 14 days measured twice per week during compound dosing relative to control; type: functional; conditions: OPM-2, po, 336 h, read-out: TGI
[13] = target: SWI/SNF-related matrix-associated actin-dependent regulator of chromatin subfamily A member 2 (Homo sapiens, UniProt P51531); test: Inhibition of human SMARCA2 (S1377 to Q1486 residues) expressed in bacterial expression system by BROMOscan assay
Protein polybromo-1 = Protein polybromo-1 (Homo sapiens, UniProt Q86U86); test: Inhibition of human PBRM1 bromodomain 5 (S645 to D766 residues) expressed in bacterial expression system by BROMOscan assay
Sequence of Protein polybromo-1 (Q86U86 whole entry, the tested form may be a part): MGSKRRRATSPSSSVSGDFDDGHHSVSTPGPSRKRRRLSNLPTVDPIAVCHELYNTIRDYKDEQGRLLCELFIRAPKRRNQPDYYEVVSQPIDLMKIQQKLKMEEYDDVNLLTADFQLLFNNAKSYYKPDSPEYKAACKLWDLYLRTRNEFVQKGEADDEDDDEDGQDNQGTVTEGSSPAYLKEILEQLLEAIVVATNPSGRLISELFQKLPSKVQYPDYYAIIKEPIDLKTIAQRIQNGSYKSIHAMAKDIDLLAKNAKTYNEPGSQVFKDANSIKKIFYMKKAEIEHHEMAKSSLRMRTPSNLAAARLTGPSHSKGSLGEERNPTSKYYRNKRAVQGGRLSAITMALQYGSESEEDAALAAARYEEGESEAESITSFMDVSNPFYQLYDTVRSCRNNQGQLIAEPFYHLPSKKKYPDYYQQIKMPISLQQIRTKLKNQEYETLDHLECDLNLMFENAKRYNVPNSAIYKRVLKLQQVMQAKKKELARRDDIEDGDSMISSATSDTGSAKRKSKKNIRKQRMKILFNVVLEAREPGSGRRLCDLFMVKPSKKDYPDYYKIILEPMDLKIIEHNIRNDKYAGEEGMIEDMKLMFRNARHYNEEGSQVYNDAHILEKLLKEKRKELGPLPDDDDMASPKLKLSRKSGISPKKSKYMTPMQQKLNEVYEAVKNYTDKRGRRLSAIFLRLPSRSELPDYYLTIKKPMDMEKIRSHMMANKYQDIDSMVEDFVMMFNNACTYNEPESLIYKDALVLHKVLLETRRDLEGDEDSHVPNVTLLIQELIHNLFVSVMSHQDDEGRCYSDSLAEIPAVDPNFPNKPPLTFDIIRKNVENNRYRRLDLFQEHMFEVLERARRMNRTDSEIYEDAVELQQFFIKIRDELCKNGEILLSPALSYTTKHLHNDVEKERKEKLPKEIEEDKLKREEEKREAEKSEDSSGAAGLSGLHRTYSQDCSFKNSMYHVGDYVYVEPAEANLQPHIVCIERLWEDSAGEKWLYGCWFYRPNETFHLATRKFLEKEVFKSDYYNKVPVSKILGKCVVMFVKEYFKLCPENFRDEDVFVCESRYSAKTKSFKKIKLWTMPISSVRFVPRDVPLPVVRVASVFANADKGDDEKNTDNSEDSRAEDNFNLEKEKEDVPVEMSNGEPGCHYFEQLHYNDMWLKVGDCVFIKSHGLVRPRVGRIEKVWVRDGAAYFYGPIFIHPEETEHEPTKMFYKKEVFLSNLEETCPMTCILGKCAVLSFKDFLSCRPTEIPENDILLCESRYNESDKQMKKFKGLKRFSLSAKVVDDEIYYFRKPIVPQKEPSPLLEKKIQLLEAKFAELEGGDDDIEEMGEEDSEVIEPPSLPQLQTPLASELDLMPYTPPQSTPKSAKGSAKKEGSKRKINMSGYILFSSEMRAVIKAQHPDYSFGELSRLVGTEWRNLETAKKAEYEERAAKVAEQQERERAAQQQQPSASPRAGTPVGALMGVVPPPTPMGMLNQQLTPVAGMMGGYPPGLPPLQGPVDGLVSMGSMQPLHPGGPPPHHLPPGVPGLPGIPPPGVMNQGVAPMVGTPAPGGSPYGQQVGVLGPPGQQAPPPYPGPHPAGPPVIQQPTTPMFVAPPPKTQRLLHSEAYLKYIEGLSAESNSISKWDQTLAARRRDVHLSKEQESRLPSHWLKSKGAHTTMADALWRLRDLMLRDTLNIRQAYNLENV

[14] = target: Transcription initiation factor TFIID subunit 1-like (Homo sapiens, UniProt Q8IZX4); test: Inhibition of human TAF1L (Q1523 to D1654 residues) expressed in bacterial expression system by BROMOscan assay
Mus musculus [15] = test: Toxicity in SCID-Beige mouse assessed as body weight loss at 30 mg/kg, po qd for 21 days measured during compound dosing relative to control; type: organism-based; conditions: in vivo, 504 h
OPM-2 [16] = test: Antitumor activity against human OPM2 cells xenografted in SCID-Beige mouse assessed as tumor growth inhibition at 30 mg/kg, po qd for 21 days measured twice per week during compound dosing relative to control; type: functional; conditions: OPM-2, po, 504 h, read-out: TGI

SMILES	Activity (Mus musculus [1])	IC50 [2]	inhibition in vivo at 150 mg/kg (OPM-2 [3])	IC50 [4]	IC50 (CREB-binding protein)	IC50 [5]	MTD [6]	inhibition in vivo at 100 mg/kg (OPM-2 [7])	IC50 [8]	inhibition [9]	IC50 [10]	IC50 [11]	inhibition in vivo at 100 mg/kg (OPM-2 [12])	IC50 [13]	IC50 (Protein polybromo-1)	IC50 [14]	Activity (Mus musculus [15])	inhibition in vivo at 30 mg/kg (OPM-2 [16])
Cc1[nH]c(-c2cc(S(C)(=O)=O)ccc2Oc2ccc(F)cc2F)c2c1C(=O)NCC2	1 to 3%	> 1000 nM	68%	> 1000 nM	1000 nM													
Cc1[nH]c(-c2cc(NS(C)(=O)=O)ccc2Oc2ccccc2)c2c1C(=O)CCC2		> 1000 nM		> 1000 nM	1000 nM	> 1000 nM	100 mg/kg/day	53%	> 1000 nM	67%	> 1000 nM	> 1000 nM	73%	1000 nM	> 1000 nM	> 1000 nM		
Cn1cc(-c2cc(S(C)(=O)=O)ccc2Oc2ccc(F)cc2F)c2cc[nH]c(=O)c21						> 1000 nM			> 1000 nM	88%		> 1000 nM		> 1000 nM	> 1000 nM	> 1000 nM	1 to 3%	64%
